A selection: hits, their analogues and other compounds. The true share with any hit is near 1.5%.
S100A4 inh HTS = inhibitors of human S100A4 binding to myosin IIA peptide; P26447; S100A4/TAMRA-MyoIIA peptide fluorescence polarization; inhibition, % at 10.7 µM; 0.14% of 360,000 active;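 active = mean inhibition of at least 70% across replicates, with every replicate also reaching that level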
Target sequence (P26447 whole entry, looked up): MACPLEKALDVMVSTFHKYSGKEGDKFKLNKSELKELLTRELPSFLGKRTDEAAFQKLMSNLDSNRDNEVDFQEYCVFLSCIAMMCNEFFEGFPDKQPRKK
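Material: S100A4 monomer protein / Buffer or medium: 50 mM HEPES pH 7.2, 10 mM CaCl2, 100 mM KCl / Times: 5 min incubation before reading / Benchmarks: neutral control DMSO, positive control TFP / Reagent: labelled myosin peptide probe, 5 nM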
SIRT5 inh = sirtuin-5 (human) deacylase inhibition | Q9NXA8 | Purified SirT5, succinyl-peptide AMC, trypsin-coupled fluorescence | inhibition, % at 15 µM | 1.1% of 330,000 active | AID 652115; in the data active = inhibition above about 15%
CRFR2-BP antag = blocks CRF-induced signaling of the CRF-BP/CRF-R2 complex; HEK293 CRF-R2/CRF-BP, CRF-induced calcium fluorescence; inhibition, % at 11.8 µM; 0.59% of 350,000 active; AID 588475;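 active = inhibition of the ligand-induced calcium signal above about 50% at the single tested concentration, limit read from the data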
PKA-R1A activ = activators of PKA-R1A complex | P00514+P68181 | PKA-R1A dissociation, Cy5-IP20 fluorescence polarization; scaled: DMSO 0%, 113 µM cGMP 100% | activation, % at 11.4 µM | 0.083% of 340,000 active | AID 504707;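 active = percent activation above the mean of all tested compounds plus 3 SD, cut at about 19% in these data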;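 note: higher means more PKAc released from R1A so a rise in polarization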
PKA-R2B act = activates the human PKA-R2B holoenzyme complex | PKA-R2B holoenzyme dissociation, Cy5-IP20 fluorescence polarization; R2B truncated from residue 108, S112A mutant; 0% DMSO only, 100% 113 µM cGMP | activation, % at 11.4 µM | 0.079% of 340,000 active | AID 504700;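 active = activation above a cutoff set at the mean over all compounds plus 3 SD, cut at about 18% in these data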;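 note: higher means more holoenzyme dissociation and a rise in polarization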
Target sequence (P31323 whole entry, looked up, other chains not shown, the tested form may be a part): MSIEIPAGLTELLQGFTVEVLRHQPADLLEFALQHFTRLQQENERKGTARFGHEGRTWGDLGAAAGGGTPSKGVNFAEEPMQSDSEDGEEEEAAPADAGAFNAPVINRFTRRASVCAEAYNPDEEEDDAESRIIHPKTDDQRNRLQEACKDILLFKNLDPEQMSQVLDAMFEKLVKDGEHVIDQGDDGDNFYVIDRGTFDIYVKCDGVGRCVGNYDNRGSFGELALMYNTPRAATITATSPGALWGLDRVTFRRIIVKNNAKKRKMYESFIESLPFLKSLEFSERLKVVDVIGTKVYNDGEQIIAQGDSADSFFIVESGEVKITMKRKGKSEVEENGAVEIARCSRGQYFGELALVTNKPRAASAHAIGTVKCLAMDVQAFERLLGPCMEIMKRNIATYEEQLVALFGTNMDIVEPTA
Large screens that a line does not name were inactive.

CC(=O)Nc1ccc(NC(=O)C(C)OC(=O)C2CCCCC2)cc1 (stereo not drawn)	CRFR2-BP antag 52
Cc1csc(NC(=O)Cc2ccc(Br)cc2)n1	CRFR2-BP antag 62.7
C[C@@H]1CCCCO[C@@H](CN(C)S(=O)(=O)c2ccc(Cl)cc2)[C@@H](C)CN([C@H](C)CO)C(=O)c2cc(NS(=O)(=O)c3ccc(F)cc3)ccc2O1	SIRT5 inh 15.1 (no result: CRFR2-BP antag, PKA-R1A activ, PKA-R2B act)
COc1ccc(NC(=O)C(=O)NNC(=O)c2cccs2)c(OC)c1	CRFR2-BP antag 74.8 (no result: S100A4 inh HTS, SIRT5 inh)
Cc1noc(C)c1NC(=O)Nc1ccc2c(c1)CC(=O)N([C@@H](C)CO)C[C@@H](C)[C@H](CN(C)S(=O)(=O)c1ccc(Cl)cc1)O2	none (no result: CRFR2-BP antag, PKA-R1A activ, PKA-R2B act)
Cc1cc(C(=O)CSc2nnc(Cc3ccccc3)o2)c(C)n1Cc1ccc2c(c1)OCO2	none (no result: S100A4 inh HTS, SIRT5 inh)
CCN(CC(=O)Nc1c(F)cccc1F)C(=O)c1ccc(S(=O)(=O)N2CCCCCC2)cc1	none
CC(C)CC#Cc1ccc2c(c1)O[C@H](CN(C)S(=O)(=O)c1cccc(F)c1)[C@H](C)CN([C@H](C)CO)S2(=O)=O	SIRT5 inh 21 (no result: CRFR2-BP antag, PKA-R1A activ, PKA-R2B act)
CC(C)NC(=O)Nc1ccc2c(c1)C(=O)N([C@@H](C)CO)C[C@@H](C)[C@@H](CN(C)S(=O)(=O)c1cccs1)OCCCC[C@@H](C)O2	none (no result: CRFR2-BP antag, PKA-R1A activ, PKA-R2B act)
CC12CCC(=O)N1C(C(=O)Nc1nc(-c3ccc(F)c(F)c3)cs1)CS2 (stereo not drawn)	SIRT5 inh 15
Cn1ncc(Br)c1C(=O)NC1C2CC3CC(C2)CC1C3 (stereo not drawn)	none
CCN(CC)C(=O)CSc1nc(-c2ccccc2)cc(=O)[nH]1	none
c1ccc(CSc2nnc3ccc(-c4ccncc4)nn23)cc1	none
CCOc1ccc(N(CC(=O)NC2CCCCC2C)S(=O)(=O)c2c(C)noc2C)cc1 (stereo not drawn)	none
COc1ccc(C)cc1NC(=O)CCN1CC(C)OC(C)C1 (stereo not drawn)	SIRT5 inh 23
NNC(=O)Cn1c2ccccc2c2ccccc21	none
COc1ccc(C(=O)N(C)Cc2ccccc2)cc1Br	SIRT5 inh 17.6 (no result: CRFR2-BP antag, PKA-R1A activ, PKA-R2B act)
CC(c1ccccc1)N1C(=O)c2ccc(C(=O)Nc3ccc(Br)cc3C(=O)O)cc2C1=O (stereo not drawn)	CRFR2-BP antag 59.4
O=C(Cn1nc(-c2ccc(Cl)cc2)ccc1=O)NCC1CCCO1 (stereo not drawn)	SIRT5 inh 19.4
COc1cc(NC(=O)c2ccc3c(c2)C(=O)N(CCC(C)C)C3=O)c(C(=O)O)cc1OC	CRFR2-BP antag 51.4
COC(=O)[C@@]1(Cc2ccccc2)N=C(c2ccc(OCCCO)cc2)O[C@H]1c1ccccc1CN=[N+]=[N-]	SIRT5 inh 20 (no result: CRFR2-BP antag, PKA-R1A activ, PKA-R2B act)
O=C(NCN1CCOCC1)c1cnccn1	none
COCCNC(=O)COCc1cc(-c2ccc3c(c2)OCO3)on1	none
CCCNC(=O)C[C@H]1C[C@H]2c3cc(NC(=O)NC4CCCC4)ccc3O[C@H]2[C@@H](CO)O1	none (no result: CRFR2-BP antag, PKA-R1A activ, PKA-R2B act)
Cc1ccc(NC(=O)CSc2nc3ccccc3c(=O)n2CCCC(=O)NCCCN2CCOCC2)cc1	CRFR2-BP antag 71.6
CN(C)c1ccc(/C=C2\N=C(C(C)(C)C)OC2=O)cc1	SIRT5 inh 18
C=CCSc1nc2c(cc1C#N)CCC2	none (no result: S100A4 inh HTS, SIRT5 inh)
O=C(C[C@@H]1C[C@H]2c3cc(NC(=O)NC4CCCC4)ccc3O[C@H]2[C@H](CO)O1)NCCc1ccccc1	S100A4 inh HTS 111.1 (no result: CRFR2-BP antag, PKA-R1A activ, PKA-R2B act)
CCSc1nnc(NC(=O)Cc2ccc(OC)cc2)s1	SIRT5 inh 20
COc1ccc(Nc2nnc(-c3ccc(C(N)=O)cc3)c3ccccc23)cc1	none
C[C@@H]1CCCCO[C@@H](CN(C)S(=O)(=O)c2cn(C)cn2)[C@@H](C)CN([C@H](C)CO)C(=O)c2cc(NC(=O)Nc3ccc(F)cc3)ccc2O1	none (no result: CRFR2-BP antag, PKA-R1A activ, PKA-R2B act)
CC(=O)NC1=NC(=O)/C(=C/c2cc(C)n(-c3ccc(NC(C)=O)cc3)c2C)S1	none
CSc1ccccc1C(=O)N1CCN(S(=O)(=O)c2sc(C(=O)O)c(C)c2C(=O)O)CC1	CRFR2-BP antag 84
COC(=O)C1=C(C)NC(C)=C(C(=O)OC)C1/C=C/c1ccccc1	CRFR2-BP antag 52.8
O=C(C1CCOCC1)N1C[C@@H]2[C@H](c3ccccc31)[C@H](CO)N2Cc1ccccc1F	SIRT5 inh 15 (no result: CRFR2-BP antag, PKA-R1A activ, PKA-R2B act)
COc1ccc(NC(=O)CN(C)C(=O)c2ccc(S(=O)(=O)Nc3ccccc3C)cc2)cc1	none
CC(C)NC(=O)N(C)C[C@H]1Oc2ncc(C#Cc3ccncc3)cc2C(=O)N([C@@H](C)CO)C[C@@H]1C	none (no result: CRFR2-BP antag, PKA-R1A activ, PKA-R2B act)
O=C1CCSc2c1ccc1ccccc21	CRFR2-BP antag 61 (no result: SIRT5 inh)
COc1ccc(/C=C2\N=C(C(C)(C)C)OC2=O)c(OC)c1	none
CC1=NN(c2ccccc2)C(=O)C1/C=C1\NC(=S)NC1=O (stereo not drawn)	SIRT5 inh 15.4
O=C(Nc1cc(F)ccc1F)N1C[C@@H]2[C@H](c3ccccc31)[C@@H](CO)N2CC1CCCC1	none (no result: CRFR2-BP antag, PKA-R1A activ, PKA-R2B act)
COC(=O)C(F)(F)Sc1c(C)[nH]c2ccccc12	CRFR2-BP antag 51.8
C[C@H](CO)N1C[C@H](C)[C@@H](CN(C)Cc2cccc(C(=O)O)c2)Oc2cc(C#CCC3CCCC3)ccc2S1(=O)=O	SIRT5 inh 16 (no result: CRFR2-BP antag, PKA-R1A activ, PKA-R2B act)
CCOc1ccc(N(CC(=O)NC2CCC(C)CC2)S(=O)(=O)c2c(C)noc2C)cc1 (stereo not drawn)	CRFR2-BP antag 61.8
O=C(Oc1ccccc1F)c1ccc2c(=O)n3c(nc2c1)CCC3	CRFR2-BP antag 99
